Test results: publication PMC8830944 (Molecular Diversity, 2022)
Values after ≈ are worked out from the molar mass of the structure shown.

Columns and labels:
[1] = PAMPA; format: in vitro ADME; settings: for Papp at 5 h, 500 µM: pH 7.4
[2] = system: C. albicans; assay: Antifungal MIC, liquid growth inhibition; format: cell-based; settings: Candida albicans, 24 h, read-out: Antifungal activity, MIC90
In short: (§1)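 Clinical isolates from patient specimens, one isolate per patient. Yeasts were grown in YPD at 37 °C for 16 h with 150 rpm shaking, then subcultured to OD 0.3. Inoculum was set to 0.5 McFarland and diluted 1:500 in RPMI 1640 […]. CLSI broth microdilution used final compound concentrations of 256–0.125 µg/mL. MIC90 is the concentration inhibiting 90% of the strains tested per species.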

[3] = system: C. tropicalis; assay: Antifungal MIC, liquid growth inhibition; format: cell-based; settings: Candida tropicalis, 24 h, read-out: Antifungal activity, MIC90
In short: as §1

[4] = system: C. neoformans; assay: Antifungal MIC, liquid growth inhibition; format: cell-based; settings: Cryptococcus neoformans, 24 h, read-out: Antifungal activity, MIC90
In short: as §1

| Papp at 5 h, 500 µM [1] [×10⁻⁶ cm/s] | Membrane retention ([1]; phosphatidylcholine in dodecane, pH 7.4, 5 h, r.t.) [%] | MIC90 [2] [µg/mL] | MIC90 [3] [µg/mL] | MIC90 [4] [µg/mL] | Structure (SMILES) |
| --- | --- | --- | --- | --- | --- |
| 1.84 | 3.2 | – | – | – | Cn1c(=O)c2c(ncn2C)n(C)c1=O [Caffeine] |
| 0.3 | – | – | – | – | O=C(N[C@H](CO)[C@H](O)c1ccc([N+](=O)[O-])cc1)C(Cl)Cl [Chloramphenicol] |
| – | – | 2 (≈ 6.53 µM) | 2 (≈ 6.53 µM) | 2 (≈ 6.53 µM) | OC(Cn1cncn1)(Cn1cncn1)c1ccc(F)cc1F [F, Fluconazole] |
